Source: ChEMBL document CHEMBL4765345, “Design, synthesis, and biological evaluation of dual targeting inhibitors of histone deacetylase 6/8 and bromodomain BRPF1” (Eur J Med Chem, 2020)

How the values were obtained:
[1] = target: T1, Histone deacetylase 1 (Homo sapiens, UniProt Q13547); assay: Inhibition of recombinant human HDAC1 using Z-(Ac)Lys-AMC as substrate after 90 mins by fluorescence based micro plate assay
How it was run: (§1)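 Recombinant human HDAC1 or HDAC6 incubated 90 min at 37 °C with 10.5 μM ZMAL (Z-(Ac)Lys-AMC) and increasing inhibitor concentrations, using a homogeneous fluorescence assay. Fluorescence read at Ex 390/Em 460 nm.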

[2] = target: T2, Protein deacetylase HDAC6 (Homo sapiens, UniProt Q9UBN7); assay: Inhibition of recombinant human HDAC6 using Z-(Ac)Lys-AMC as substrate after 90 mins by fluorescence based micro plate assay; how it was run: as §1
T2 sequence (Q9UBN7 whole entry): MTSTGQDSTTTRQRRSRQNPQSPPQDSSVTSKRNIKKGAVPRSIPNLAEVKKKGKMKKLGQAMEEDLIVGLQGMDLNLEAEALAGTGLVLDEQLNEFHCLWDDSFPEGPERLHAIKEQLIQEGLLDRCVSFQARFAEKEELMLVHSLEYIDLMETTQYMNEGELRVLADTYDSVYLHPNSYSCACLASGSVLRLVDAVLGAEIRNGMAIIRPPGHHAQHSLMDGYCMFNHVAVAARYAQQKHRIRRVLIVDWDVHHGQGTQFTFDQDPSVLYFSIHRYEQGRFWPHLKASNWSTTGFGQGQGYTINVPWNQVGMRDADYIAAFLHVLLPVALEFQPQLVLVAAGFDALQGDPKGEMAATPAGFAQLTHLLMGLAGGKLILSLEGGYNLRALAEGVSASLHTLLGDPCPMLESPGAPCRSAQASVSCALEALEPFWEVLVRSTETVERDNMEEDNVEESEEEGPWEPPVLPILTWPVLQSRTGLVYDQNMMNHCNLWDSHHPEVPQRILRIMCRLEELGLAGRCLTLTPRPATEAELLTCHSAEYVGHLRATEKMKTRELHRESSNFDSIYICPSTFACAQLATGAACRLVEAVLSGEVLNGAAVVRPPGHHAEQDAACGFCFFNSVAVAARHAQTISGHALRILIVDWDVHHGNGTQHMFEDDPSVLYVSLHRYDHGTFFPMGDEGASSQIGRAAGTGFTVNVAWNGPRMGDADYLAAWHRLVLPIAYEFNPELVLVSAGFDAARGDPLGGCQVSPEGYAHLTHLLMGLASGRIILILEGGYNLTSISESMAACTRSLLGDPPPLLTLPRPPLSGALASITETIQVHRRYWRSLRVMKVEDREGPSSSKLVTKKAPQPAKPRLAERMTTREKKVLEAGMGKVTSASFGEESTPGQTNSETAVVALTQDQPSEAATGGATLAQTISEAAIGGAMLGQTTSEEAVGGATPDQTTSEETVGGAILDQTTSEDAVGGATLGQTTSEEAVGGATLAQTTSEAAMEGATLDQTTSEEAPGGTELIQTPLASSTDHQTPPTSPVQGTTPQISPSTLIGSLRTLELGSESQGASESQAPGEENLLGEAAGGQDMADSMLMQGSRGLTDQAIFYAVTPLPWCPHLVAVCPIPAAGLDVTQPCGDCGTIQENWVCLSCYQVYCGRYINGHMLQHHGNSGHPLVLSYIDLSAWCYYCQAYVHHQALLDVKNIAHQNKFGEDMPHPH

[3] = target: T3, Histone deacetylase 8 (Homo sapiens, UniProt Q9BY41); assay: Inhibition of human recombinant HDAC8 using H2N-Arg-His-Lys(Ac)-Lys(Ac)-AMC as substrate after 90 mins by fluorescence based micro plate assay
T3 sequence (Q9BY41 whole entry): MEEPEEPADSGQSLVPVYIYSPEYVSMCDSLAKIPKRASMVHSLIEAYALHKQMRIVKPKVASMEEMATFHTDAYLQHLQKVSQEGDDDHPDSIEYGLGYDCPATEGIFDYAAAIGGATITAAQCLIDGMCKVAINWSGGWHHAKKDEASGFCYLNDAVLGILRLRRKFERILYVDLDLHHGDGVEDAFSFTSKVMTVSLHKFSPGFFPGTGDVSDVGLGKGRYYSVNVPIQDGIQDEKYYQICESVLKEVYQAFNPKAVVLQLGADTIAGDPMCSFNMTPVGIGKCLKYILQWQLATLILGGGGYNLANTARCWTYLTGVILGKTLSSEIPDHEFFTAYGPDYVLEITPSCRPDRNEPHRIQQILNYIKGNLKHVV

[4] = target: T4, Peregrin (Homo sapiens, UniProt P55201); assay: Binding affinity to BRPF1 (unknown origin) by Isothermal titration calorimetry
T4 sequence (P55201 whole entry): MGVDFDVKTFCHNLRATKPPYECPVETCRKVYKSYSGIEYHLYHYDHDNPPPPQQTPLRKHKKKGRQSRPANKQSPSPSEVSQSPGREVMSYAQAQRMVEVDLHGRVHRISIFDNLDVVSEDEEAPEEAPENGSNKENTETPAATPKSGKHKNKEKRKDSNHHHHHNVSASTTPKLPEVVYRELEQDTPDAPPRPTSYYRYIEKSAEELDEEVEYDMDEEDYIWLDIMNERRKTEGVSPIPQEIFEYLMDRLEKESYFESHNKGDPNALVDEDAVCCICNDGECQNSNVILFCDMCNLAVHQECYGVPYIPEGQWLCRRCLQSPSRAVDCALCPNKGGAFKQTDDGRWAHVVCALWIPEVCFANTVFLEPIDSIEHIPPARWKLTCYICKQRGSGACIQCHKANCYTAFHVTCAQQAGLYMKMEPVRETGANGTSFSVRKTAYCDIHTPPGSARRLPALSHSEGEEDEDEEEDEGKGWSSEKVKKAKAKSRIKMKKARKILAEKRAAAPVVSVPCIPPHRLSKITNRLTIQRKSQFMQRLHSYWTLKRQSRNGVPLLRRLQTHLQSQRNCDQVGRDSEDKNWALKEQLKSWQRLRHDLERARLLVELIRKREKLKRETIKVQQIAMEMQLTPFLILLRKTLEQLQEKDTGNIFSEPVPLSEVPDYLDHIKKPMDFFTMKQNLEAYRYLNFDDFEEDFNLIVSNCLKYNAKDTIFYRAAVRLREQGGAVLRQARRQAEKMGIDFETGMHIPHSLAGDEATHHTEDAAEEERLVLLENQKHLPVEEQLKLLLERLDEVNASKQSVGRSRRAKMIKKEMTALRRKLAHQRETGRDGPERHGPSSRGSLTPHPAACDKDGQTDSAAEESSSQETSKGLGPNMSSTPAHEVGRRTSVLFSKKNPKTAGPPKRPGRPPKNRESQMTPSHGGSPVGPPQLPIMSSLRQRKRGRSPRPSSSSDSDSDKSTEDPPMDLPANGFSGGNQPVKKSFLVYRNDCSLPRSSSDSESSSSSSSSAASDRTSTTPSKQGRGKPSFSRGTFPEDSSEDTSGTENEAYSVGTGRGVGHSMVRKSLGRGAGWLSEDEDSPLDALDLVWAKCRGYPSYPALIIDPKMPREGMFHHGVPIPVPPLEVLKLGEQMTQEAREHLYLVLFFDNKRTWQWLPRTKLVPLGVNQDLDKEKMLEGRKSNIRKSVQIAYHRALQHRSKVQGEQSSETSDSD
How it was run: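 Isothermal titration calorimetry with recombinant BRPF1 (200–400 μM) in the injection syringe titrated into ligand (20–40 μM) in the sample cell. Kd was fitted from the titrations and reported with its P99 interval.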

[5] = test system: THP-1; assay: Antiproliferative activity against human THP-1 assessed as reduction in cell growth at 100 uM by CellTiter-non radioactive cell proliferation assay; assay type: functional
[6] = test system: HL-60; assay: Antiproliferative activity against human HL60 assessed as reduction in cell growth at 100 uM by CellTiter-non radioactive cell proliferation assay; assay type: functional
[7] = test system: HL-60; assay: Antiproliferative activity against human HL60 assessed as reduction in cell growth at 20 uM by CellTiter-non radioactive cell proliferation assay; assay type: functional
[8] = test system: THP-1; assay: Antiproliferative activity against human THP-1 assessed as reduction in cell growth at 1 uM by CellTiter-non radioactive cell proliferation assay; assay type: functional
[9] = test system: HL-60; assay: Antiproliferative activity against human HL60 assessed as reduction in cell growth at 1 uM by CellTiter-non radioactive cell proliferation assay; assay type: functional
[10] = test system: THP-1; assay: Antiproliferative activity against human THP-1 assessed as reduction in cell growth at 20 uM by CellTiter-non radioactive cell proliferation assay; assay type: functional
[11] = Chemical stability of the compound in standard cellular assay conditions measured after 4 days; assay type: physicochemical; settings: 96 h; time 4 day
How it was run: (§2)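 Compounds were incubated at 37 °C in DMEM (cellular assay conditions) or in PBS pH 7.4 (in vitro assay conditions) for various times up to 4 days. The parent compound and any hydrolysis products were detected and quantified by HPLC.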

[12] = Stability of the compound in phosphate buffer at pH 7.4 measured after 4 days; assay type: physicochemical; settings: pH 7.4, 96 h, time 4 day; how it was run: as §2
[13] = test system: HL-60; assay: Antiproliferative activity against human HL60 assessed as reduction in cell growth at 50 uM by CellTiter-non radioactive cell proliferation assay; assay type: functional
How it was run: (§3)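 HL60 cells plated at 5000 per well and given inhibitor or DMSO vehicle immediately. Compounds diluted from 200x DMSO stocks; three replicates per concentration. Growth read by CellTiter 96 Aqueous (MTS) assay. GI50 is the concentration cutting metabolically active cells by 50% versus DMSO control, taken from absorbance against log concentration.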

[14] = target: T5, Protein deacetylase HDAC6 (Homo sapiens) (UniProt Q9UBN7); assay: Inhibition of recombinant human HDAC6 at 1 uM using Z-(Ac)Lys-AMC as substrate after 90 mins by fluorescence based micro plate assay; how it was run: as §1
T5 sequence (whole entry): T2 sequence (Q9UBN7 whole entry)

[15] = target: T5, Protein deacetylase HDAC6 (Homo sapiens); assay: Inhibition of recombinant human HDAC6 at 10 uM using Z-(Ac)Lys-AMC as substrate after 90 mins by fluorescence based micro plate assay; how it was run: as §1
[16] = (§4) Cytotoxicity against human HEK293 assessed as reduction in cell viability incubated for 24 hrs by AlamarBlue assay; assay type: cell-based; settings: HEK293 cells, read-out: INH
How it was run: (§5)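 HEK293 cells were grown at 37 °C under 5% CO2 in DMEM with 10% FCS and 5 mM glutamine and seeded at 1.5 x 10³ cells per well. Compound at 50 μM was added at once. After 24 h AlamarBlue was added for another 21 h, and fluorescence was read at Ex 560/Em 590 nm. Triplicates over three independent experiments.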

[17] = test system: HL-60; assay: Antiproliferative activity against human HL60 assessed as reduction in cell growth at 4 uM by CellTiter-non radioactive cell proliferation assay; assay type: functional; how it was run: as §3
[18] = target: T1, Histone deacetylase 1; assay: Inhibition of recombinant human HDAC1 at 1 uM using Z-(Ac)Lys-AMC as substrate after 90 mins by fluorescence based micro plate assay; how it was run: as §1
[19] = target: T1, Histone deacetylase 1; assay: Inhibition of recombinant human HDAC1 at 10 uM using Z-(Ac)Lys-AMC as substrate after 90 mins by fluorescence based micro plate assay; how it was run: as §1
[20] = test system: THP-1; assay: Antiproliferative activity against human THP-1 assessed as reduction in cell growth at 4 uM by CellTiter-non radioactive cell proliferation assay; assay type: functional
[21] = test system: HEK293; assay: as §4; assay type: cell-based; settings: hek293, 24 h; how it was run: as §5
[22] = test system: THP-1 (Homo sapiens); assay: Antiproliferative activity against human THP-1 assessed as reduction in metabolically active cells by CellTiter-non radioactive cell proliferation assay
[23] = Inhibition of HDAC (unknown origin); design: species or system Homo sapiens

T1 sequence (Q13547 whole entry): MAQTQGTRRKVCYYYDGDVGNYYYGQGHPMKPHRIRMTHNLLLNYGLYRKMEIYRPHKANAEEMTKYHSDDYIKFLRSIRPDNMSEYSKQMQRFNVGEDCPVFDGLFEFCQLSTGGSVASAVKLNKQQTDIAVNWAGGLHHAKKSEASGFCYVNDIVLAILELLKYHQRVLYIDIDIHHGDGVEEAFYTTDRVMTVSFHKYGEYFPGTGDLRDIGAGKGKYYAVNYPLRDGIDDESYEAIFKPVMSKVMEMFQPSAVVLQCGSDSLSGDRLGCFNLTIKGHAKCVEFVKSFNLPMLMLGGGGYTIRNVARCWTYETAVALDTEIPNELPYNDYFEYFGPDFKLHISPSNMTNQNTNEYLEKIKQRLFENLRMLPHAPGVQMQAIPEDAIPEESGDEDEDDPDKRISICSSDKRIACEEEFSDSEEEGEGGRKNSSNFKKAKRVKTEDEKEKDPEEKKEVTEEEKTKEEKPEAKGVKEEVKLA

SMILES	IC50 [1]	IC50 [3]	Kd ([4]; read-out: Kd)	inhibition at 100 µM [5]	inhibition at 100 µM [6]	inhibition at 20 µM [7]	inhibition at 1 µM [8]	inhibition at 1 µM [9]	inhibition at 20 µM [10]	inhibition at 4 µM [17]	also measured
Cc1cc2cc(NS(=O)(=O)Cc3ccc(C(=O)NO)cc3)ccc2n(C)c1=O	545 nM	360 nM	1500 nM	89%	27%	0%	0%	5%	8%	–	IC50 [2]: 152 nM; Stabilty [11]: Stable; Stabilty [12]: Stable
Cc1cc2cc(NC(=O)c3ccc(S(=O)(=O)Nc4ccc5c(c4)cc(C)c(=O)n5C)cc3)ccc2n(C)c1=O	–	–	–	73%	–	55%	0%	20%	84%	–	inhibition at 50 µM [13]: 48%
Cc1cc2cc(NS(=O)(=O)c3cc(C(=O)NO)ccc3Cl)ccc2n(C)c1=O	–	560 nM	234 nM	21%	33%	32%	–	–	8%	29%	inhibition [18]: 13%; inhibition [19]: 31%; inhibition [14]: 13%; inhibition [15]: 59%; inhibition at 4 µM [20]: 16%
COC(=O)c1ccc(OC)c(S(=O)(=O)Nc2ccc3c(c2)cc(C)c(=O)n3C)c1	–	–	–	102%	66%	44%	–	–	101%	39%	Activity [21]: Non-Toxic; inhibition at 4 µM [20]: 40%; GI50 [22]: 5500 nM
O=C(CCCCCCOc1ccccc1C(=O)Nc1ncnc2[nH]cnc12)NO	–	–	–	–	–	–	–	–	–	–	Kd [4]: 2700 nM; IC50 [23]: 260 nM

The next lines start with results.

IC50 [1]	IC50 [3]	Kd ([4]; read-out: Kd)	SMILES	inhibition at 100 µM [5]	inhibition at 100 µM [6]	inhibition at 20 µM [7]	inhibition at 1 µM [8]	inhibition at 1 µM [9]	inhibition at 20 µM [10]	inhibition at 4 µM [17]	also measured
797 nM	908 nM	175 nM	Cc1cc2cc(NS(=O)(=O)c3ccc(C(=O)NO)cc3)ccc2n(C)c1=O	78%	34%	6%	0%	3%	–	–	IC50 [2]: 344 nM
5200 nM	956 nM	4080 nM	COc1ccc(C(=O)NO)cc1NCc1ccc(OCCCCC(=O)Nc2ccc3c(c2)cc(C)c(=O)n3C)cc1	–	0%	0%	–	–	0%	0%	inhibition [14]: 50%; inhibition [15]: 68%; cytotoxicity at 24 h [16]: 15%
